Series [1] in a line: Plasma and brain compound concentrations after i.p. administration to mice. In kind it is in vivo, mice (B6C3F1). The note with it: for concentration at 2 h / Kp at 2 h: 5 mg/kg; for Plasma drug level / Brain drug level / B/P (Brain-to-Plasma ratio): mice; for B/P (Brain-to-Plasma ratio): total drug. The gist of the method:
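Male B6C3F1 mice are dosed i.p. with test compound in DMSO. Brains are sonicated in 10 mM ammonium acetate, pH 5.7 (1:2 w/v). Plasma comes from blood collected with EDTA and spun 10 min at 4500g, 4°C. Each 50 μl aliquot is precipitated with 0.2 ml acetonitrile and spun at 15,000g. Supernatants are quantified by LC-MS/MS.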

In series [2] the test system is acetyl-tubulin in PC12 cells. Nature of the series: Acetyl-tubulin levels in PC12 cells. In kind it is cell-based. The settings on record: 24 hours treatment, increasing concentrations.
The subject of series [3] is brain acetyl-tubulin. Put plainly: Brain acetyl-tubulin ELISA after administration to mice. In kind it is in vivo, mice (B6C3F1). The note with it: for Brain acetyl-tubulin relative to vehicle: 16 hours after dosing. The gist of the method:
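Young male B6C3F1 mice (2–3 months) get a single i.p. dose of test compound in DMSO (~40 μl, scaled to body weight), n=3–6 per group. Brain hemispheres are sonicated 1:5 w/v in RIPA with protease inhibitors and trichostatin A. Sandwich ELISA uses 12G10 α-tubulin capture and HRP-acetyl-tubulin detection at 450 nm. Inputs run from 60 to 2.2 ng/μl in duplicate and are fit to the vehicle input curve.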

In series [4] the test system is optic nerve (ON) acetyl-tubulin. Put plainly: Optic nerve acetyl-tubulin ELISA after administration to mice. In kind it is in vivo, mice (B6C3F1). The note with it: 1, 3 and 10 mg/kg i.p., 16 hours after dosing. The gist of the method: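 Male B6C3F1 mice (2–3 months, n=3/treatment) get a single i.p. dose of test compound in DMSO, volume scaled to body weight. Optic nerves are taken 16 hours later and sonicated 1:5 w/v in RIPA with inhibitors. Acetyl-tubulin is measured by α-tubulin-capture/HRP-acetyl-tubulin ELISA at 450 nm, using duplicate serial inputs. Values are read off a vehicle-control input curve and normalized to vehicle mice.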

For series [5], the system named is Tg mice that express human tau. The settings on record: cited from earlier work.
In series [6] the target is P-gp (human MDR1) (Homo sapiens, UniProt P08183). Nature of the series: MDCK-MDR bi-directional permeability assay. The note with it: dog, MDCK-MDR1, pH 7.4.
The target of series [7] is T1, Pgp (human MDR1) in MDCK-MDR cells (Homo sapiens, UniProt P08183). Nature of the series: MDCK-MDR bi-directional permeability assay. The note with it: 5 μM test compound; for Papp (A-B) / Papp (B-A): pH 7.4.
For series [8], the target named is T1, Pgp (human MDR1) in MDCK-MDR cells. Nature of the series: Inhibition of Pgp-mediated transport of digoxin in MDCK-MDR cells. The note with it: 10 μM digoxin + 5 μM test compound.
[9] abbreviates: male, B6C3F1, mouse, brain, intraperitoneal, 3 mg/kg.
Where [10] appears, read: male, B6C3F1, mouse, brain, ip, 10 mg/kg.
[11] abbreviates: male, B6C3F1, mouse, brain/plasma, ip.
[12] abbreviates: male, B6C3F1, mouse, plasma, ip.

T1 sequence (P08183 whole entry): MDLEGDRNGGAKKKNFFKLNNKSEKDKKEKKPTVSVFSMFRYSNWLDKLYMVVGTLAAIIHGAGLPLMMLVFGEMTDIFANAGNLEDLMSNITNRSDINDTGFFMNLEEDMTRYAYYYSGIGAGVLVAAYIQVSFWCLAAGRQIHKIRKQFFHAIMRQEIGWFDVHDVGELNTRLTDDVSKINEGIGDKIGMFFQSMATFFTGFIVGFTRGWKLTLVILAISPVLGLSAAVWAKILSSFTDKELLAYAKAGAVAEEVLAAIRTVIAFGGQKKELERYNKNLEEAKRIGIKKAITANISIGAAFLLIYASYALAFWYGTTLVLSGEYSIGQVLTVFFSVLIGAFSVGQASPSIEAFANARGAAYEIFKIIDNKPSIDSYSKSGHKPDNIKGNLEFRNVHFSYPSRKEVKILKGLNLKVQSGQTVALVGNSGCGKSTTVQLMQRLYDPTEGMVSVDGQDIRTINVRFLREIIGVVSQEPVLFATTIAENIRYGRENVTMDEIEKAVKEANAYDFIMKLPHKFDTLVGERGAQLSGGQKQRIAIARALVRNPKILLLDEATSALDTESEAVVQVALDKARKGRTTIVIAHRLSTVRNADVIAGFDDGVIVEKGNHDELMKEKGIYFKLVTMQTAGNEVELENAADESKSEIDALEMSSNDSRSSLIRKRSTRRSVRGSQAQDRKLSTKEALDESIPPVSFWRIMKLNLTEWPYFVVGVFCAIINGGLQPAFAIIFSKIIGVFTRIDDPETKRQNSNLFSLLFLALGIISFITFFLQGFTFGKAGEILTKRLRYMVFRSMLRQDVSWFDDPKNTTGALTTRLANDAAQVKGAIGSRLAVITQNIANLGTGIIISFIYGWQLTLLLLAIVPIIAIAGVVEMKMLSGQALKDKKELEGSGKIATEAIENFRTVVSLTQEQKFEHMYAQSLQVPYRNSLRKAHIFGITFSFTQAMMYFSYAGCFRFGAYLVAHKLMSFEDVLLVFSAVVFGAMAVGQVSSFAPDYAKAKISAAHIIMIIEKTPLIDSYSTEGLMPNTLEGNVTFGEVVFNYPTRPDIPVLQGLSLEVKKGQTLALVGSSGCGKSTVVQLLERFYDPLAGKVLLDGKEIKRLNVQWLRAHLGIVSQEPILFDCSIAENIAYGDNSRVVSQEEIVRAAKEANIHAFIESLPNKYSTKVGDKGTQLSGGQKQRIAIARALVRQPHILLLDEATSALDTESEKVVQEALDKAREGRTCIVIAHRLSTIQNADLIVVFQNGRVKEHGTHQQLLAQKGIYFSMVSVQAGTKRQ
Sequence of P-gp (human MDR1) (P08183 whole entry): as above

Take `C/C1=C/C[C@@H](/C(C)=C/c2csc(C)n2)OC(=O)C[C@H](O)C(C)(C)C(=O)[C@H](C)[C@@H](O)[C@@H](C)CCC1` [CNDR-66, Epothilone D]: the “Brain elimination half-life compared with plasma” value in series [1] (full pharmacokinetic analysis, data not shown) is “far exceeded that observed in the plasma”. The compound also came in with a concentration at 7 days in series [1] (setting [9]) of 8.3 ng/g. The concentration at 10 days in series [1] (setting [9]) was determined as 1.8 ng/g. The concentration at 2 h was determined as 109 ng/g in series [1] (male, B6C3F1, mouse, brain, ip) and 14 ng/mL in series [1] (setting [12]). In series [1] (setting [10]), this compound had a concentration at 24 h of 64 ng/g. In series [1] (setting [11]), the concentration ratio (Kp) (usually tissue or fluid exposure divided by exposure in the circulation) at 2 h came to 7.6. In series [1] (i.p. 10 mg/kg, 24 hours), the Plasma drug level result was “BLD”. In addition, in series [2], the “Amount of acetyl-tubulin in PC12 cells” value was “significant concentration-dependent increase”. Further, the Brain acetyl-tubulin levels entry is listed as “significant increase of brain acetyl-tubulin” in series [3] (single 1 mg/kg, 7 days after dosing); “increased acetyl-tubulin levels” in series [3] (single 3 mg/kg, 6 and 10 days after dosing); “increase of acetyl-tubulin” in series [3] (single 3 mg/kg, 7 days after dosing); “statistically insignificant change” in series [3] (single 3 mg/kg, 14 days after dosing); “not further increased” in series [3] (single 6 mg/kg, 7 days after dosing, compared with 3 mg/kg). Also, the “ON acetyl-tubulin relative to vehicle (in words)” value in series [4] was “elevation of acetyl-tubulin at all doses”. Further, in series [5], the “Effect in Tg mice that express mutant human tau” value is “improve CNS axonal integrity, MT density and cognitive performance”. The apical-to-basolateral permeability (Papp A→B) – broadly, the apparent permeability from the apical to the basolateral side of a cell layer – at 2 h, 5 µM in series [6] came to 30 ×10⁻⁶ cm/s. Besides, the Papp B→A (usually how fast a substance crosses the layer from the basolateral side) at 2 h, 5 µM in series [6] is 46.8 ×10⁻⁶ cm/s. The efflux ratio (commonly a quotient of directional permeabilities that is used to spot active efflux) at 2 h, 5 µM in series [6] is 1.6. In addition, the “Efflux Ratio (B-A)/(A-B)” value in series [7] is recorded as “near unity”. In series [8], the “Inhibition of Pgp transport of digoxin (in words)” value was “potent inhibitor of Pgp transport”.

For the compound `C/C1=C/C[C@@H](/C(C)=C/c2csc(CO)n2)OC(=O)C[C@H](O)C(C)(C)C(=O)[C@H](C)[C@@H](O)[C@@H](C)/C=C/C1` [CNDR-88], in series [1] (i.p. 5 mg/kg, 2 hours), the Brain drug level is given as 30 ng/g, the Plasma drug level came to 12 ng/mL and the “B/P (Brain-to-Plasma ratio)” value was 2.6. Further, in series [1] (i.p. 10 mg/kg, 24 hours), the Brain drug level is 45 ng/g, the Plasma drug level was determined as 6.1 ng/mL and the “B/P (Brain-to-Plasma ratio)” value is 7.3. The “ON acetyl-tubulin relative to vehicle (in words)” value in series [4] is given as “neither CNDR-86 nor CNDR-88 elicited a change at any dose”. For the same compound, in series [7], the “Papp (A-B)” value is 0.8 10^−6 cm/s and the “Papp (B-A)” value was 58.6 10^−6 cm/s.

Regarding `C/C1=C/C[C@@H](/C(C)=C/c2csc(CO)n2)OC(=O)C[C@H](O)C(C)(C)C(=O)[C@H](C)[C@@H](O)[C@@H](C)CCC1` [CNDR-89, 12,13-desoxy-epothilone F], in series [1] (i.p. 5 mg/kg, 2 hours), the Brain drug level is reported as 24 ng/g, the Plasma drug level was determined as 6.8 ng/mL and the “B/P (Brain-to-Plasma ratio)” value was determined as 3.5. In series [1] (i.p. 10 mg/kg, 24 hours), the Brain drug level was determined as 13 ng/g and the Plasma drug level entry was “BLD”. Besides, the “Brain acetyl-tubulin relative to vehicle” value in series [3] (3 mg/kg i.p.) is reported as “increase of acetyl-tubulin relative to vehicle”. Further, the “Brain acetyl-tubulin relative to vehicle” value in series [3] (10 mg/kg i.p.) is given as “no effect”. Besides, in series [4], the “ON acetyl-tubulin relative to vehicle (in words)” value is on record as “only resulted in an increase of the stabilized MT biomarker at 10 mg/kg”. In series [7], the “Papp (A-B)” value is on record as 2.3 10^−6 cm/s and the “Papp (B-A)” value is 63 10^−6 cm/s.

Regarding `C/C(=C\c1csc(C)n1)[C@@H]1C[C@@H]2O[C@]2(C)CCC[C@H](C)[C@H](O)[C@@H](C)C(=O)C(C)(C)[C@@H](O)CC(=O)N1` [CNDR-90, ixabepilone, reference compound], the concentration at 2 h was determined as 142 ng/g in series [1] (male, B6C3F1, mouse, brain, ip) and 319 ng/mL in series [1] (setting [12]). Further, the concentration at 24 h in series [1] (setting [10]) stood at 107 ng/g; in series [1] (male, B6C3F1, mouse, plasma, ip, 10 mg/kg), 41 ng/mL. The compound further returned a partition ratio (Kp) at 2 h in series [1] (setting [11]) of 0.4. In addition, in series [1] (male, B6C3F1, mouse, brain/plasma, ip, 10 mg/kg), the Kp at 24 h is 2.6.

Take `CC(=O)O[C@H]1C(=O)[C@@]2(C)[C@H]([C@H](OC(=O)c3ccccc3)[C@]3(O)C[C@H](OC(=O)[C@H](O)[C@@H](NC(=O)c4ccccc4)c4ccccc4)C(C)=C1C3(C)C)[C@]1(OC(C)=O)CO[C@@H]1C[C@@H]2O` [Paclitaxel, reference compound]: the concentration at 2 h was 85 ng/g in series [1] (male, B6C3F1, mouse, brain, ip) and 1290 ng/mL in series [1] (setting [12]). Also, in series [1] (i.p. 5 mg/kg, 2 hours), the “B/P (Brain-to-Plasma ratio)” value is recorded as 0.07. The “Effect in Tg mice that over-express human tau” value in series [5] (drug absorption at peripheral neuromuscular junctions) was “increased MT density and marked improvement in motor function”.

Source of the values: PMC3042036 (Pharmacological research : the official journal of the …, 2010).
